What all share (type): functional
Assay [1] relates to Escherichia coli. As to the kind of experiment: Inhibition of growth of Escherichia coli H560.
For assay [2], the system named is Escherichia coli. As to the kind of experiment: Minimum concentration of the drug needed to produce linear DNA at an intensity relative to oxolinic acid(at 10 ug/mL). As to conditions: read-out: I50. A digest of the protocol: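 DNA gyrase from Escherichia coli H560, assayed by a previously published procedure. The end point is the lowest drug concentration giving linear DNA at an intensity matching the oxolinic acid reference at 10 μg/mL.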

For assay [3], the system named is Escherichia coli. Briefly: Inhibition of growth of Escherichia coli vogel.
Assay [4] has as its system Enterobacter cloacae. Briefly: Inhibition of growth of Entero. cloacae.
In assay [5] the test system is Klebsiella pneumoniae. Briefly: Inhibition of growth of Klebsiella pneumonia.
Assay [6] has as its system Pseudomonas aeruginosa. Briefly: Inhibition of growth of Pseudomonas aeruginosa.
The subject of assay [7] is Providencia rettgeri. Briefly: Inhibition of growth of Proteus rettgeri.
Assay [8] relates to Staphylococcus aureus. As to the kind of experiment: Inhibition of growth of Staphylococcus aureus (resistant).
For assay [9], the system named is Staphylococcus aureus. Briefly: Inhibition of growth of Staphylococcus aureus (sensitive).
In assay [10] the test system is Streptococcus pneumoniae. As to the kind of experiment: Inhibition of growth of Streptococcus pneumonia.
Assay [11] deals with Streptococcus pyogenes. As to the kind of experiment: Inhibition of growth of Streptococcus pyogenes.
Assay [12] deals with Enterococcus faecalis. As to the kind of experiment: Inhibition of growth of Streptococcus faecalis.
Assay [13] concerns Mus musculus. Briefly: In vivo protective dose (PD50) in mice against Escherichia coli Vogel when administered perorally. As to conditions: po, read-out: PD50.
The subject of assay [14] is Mus musculus. As to the kind of experiment: In vivo protective dose (PD50) in mice against Escherichia coli Vogel when administered subcutaneously. As to conditions: sc, read-out: PD50.

Each structure is given as a SMILES string. ≈ marks a conversion by molar mass, not a printed value.

One may read the MIC as the lowest concentration found to suppress growth. Read a low MIC as inhibition by little substance. For the compound `CCNCC1CCN(c2c(F)cc3c(=O)c(C(=O)O)cn4c3c2OCC42CC2)C1` (stereo unspecified), the MIC was found to be 1.6 µg/mL (≈ 3.99 µM) in assay [1]; 0.8 µg/mL (≈ 1.99 µM) in assay [3]; 0.8 µg/mL (≈ 1.99 µM) in [4]; 3.1 µg/mL (≈ 7.72 µM) in [5]; 6.3 µg/mL (≈ 15.7 µM) in assay [6]; 3.1 µg/mL (≈ 7.72 µM) in assay [7]. Besides, the MIC is 1.6 µg/mL (≈ 3.99 µM) in [8]; 0.1 µg/mL (≈ 0.249 µM) in [9]; 0.05 µg/mL (≈ 0.125 µM) in assay [10]; 0.05 µg/mL (≈ 0.125 µM) in assay [11]; 0.8 µg/mL (≈ 1.99 µM) in assay [12]. In [2], the IC50 was determined as 5.5 µg/mL (≈ 13.7 µM).
With `O=C(O)c1cn2c3c(c(N4CCNCC4)c(F)cc3c1=O)OCC21CC1`, the MIC in [1] came out at 0.4 µg/mL (≈ 1.11 µM); in assay [3] it was 0.8 µg/mL (≈ 2.23 µM); in [4], 0.4 µg/mL (≈ 1.11 µM); in [5] it was 0.8 µg/mL (≈ 2.23 µM); in [6], 0.8 µg/mL (≈ 2.23 µM); in assay [7] it was 1.6 µg/mL (≈ 4.45 µM). In addition, the MIC in assay [8] is 6.3 µg/mL (≈ 17.5 µM); in assay [9], 1.6 µg/mL (≈ 4.45 µM); in assay [10] it was 12.5 µg/mL (≈ 34.8 µM); in [11], 12.5 µg/mL (≈ 34.8 µM); in [12], 6.3 µg/mL (≈ 17.5 µM). Besides, in [2], the IC50 amounted to 11.2 µg/mL (≈ 31.3 µM).
As to `CC1COc2c(N3CCNCC3)c(F)cc3c(=O)c(C(=O)O)cn1c23` (stereo unspecified) [DESMETHYL-OFLOXACIN], the MIC in assay [1] turned out to be 0.1 µg/mL (≈ 0.288 µM); in assay [3] it was 0.2 µg/mL (≈ 0.576 µM); in assay [4], 0.1 µg/mL (≈ 0.288 µM); in assay [5] it was 0.2 µg/mL (≈ 0.576 µM); in [6] it was 1.6 µg/mL (≈ 4.61 µM); in assay [7] it was 0.4 µg/mL (≈ 1.15 µM). For the same compound, the MIC is 3.1 µg/mL (≈ 8.92 µM) in [8]; 0.4 µg/mL (≈ 1.15 µM) in assay [9]; 3.1 µg/mL (≈ 8.92 µM) in assay [10]; 0.4 µg/mL (≈ 1.15 µM) in [11]; 6.3 µg/mL (≈ 18.1 µM) in assay [12]. Besides, in assay [2], the IC50 is 3 µg/mL (≈ 8.64 µM).
Regarding `CC1COc2c(N3CCC(CN(C)C)C3)c(F)cc3c(=O)c(C(=O)O)cn1c23` (stereo unspecified), the MIC in assay [1] came to 0.2 µg/mL (≈ 0.514 µM); in [3] it was 0.2 µg/mL (≈ 0.514 µM); in assay [4], 0.4 µg/mL (≈ 1.03 µM); in assay [5], 0.4 µg/mL (≈ 1.03 µM); in [6], 3.1 µg/mL (≈ 7.96 µM); in assay [7], 0.8 µg/mL (≈ 2.05 µM). Further, the MIC in [8] was found to be 0.2 µg/mL (≈ 0.514 µM); in [9] it was 0.05 µg/mL (≈ 0.128 µM); in assay [10], 0.05 µg/mL (≈ 0.128 µM); in [11], 0.05 µg/mL (≈ 0.128 µM); in assay [12] it was 0.4 µg/mL (≈ 1.03 µM). In addition, the IC50 in [2] amounted to 3 µg/mL (≈ 7.7 µM). Besides, the ED50 was found to be 6.2 mg/kg in assay [13] and 2.6 mg/kg in assay [14].
With `CC1COc2c(N3CCN(C)CC3)c(F)cc3c(=O)c(C(=O)O)cn1c23` (stereo unspecified) [OFLOXACIN], the MIC in assay [1] amounted to 0.05 µg/mL (≈ 0.138 µM); in assay [3], 0.1 µg/mL (≈ 0.277 µM); in [4] it was 0.1 µg/mL (≈ 0.277 µM); in assay [5] it was 0.1 µg/mL (≈ 0.277 µM); in assay [6], 0.4 µg/mL (≈ 1.11 µM); in assay [7] it was 0.2 µg/mL (≈ 0.553 µM). In addition, the MIC in [8] was 0.4 µg/mL (≈ 1.11 µM); in [9] it was 0.1 µg/mL (≈ 0.277 µM); in assay [10], 0.8 µg/mL (≈ 2.21 µM); in [11], 0.8 µg/mL (≈ 2.21 µM); in assay [12] it was 0.8 µg/mL (≈ 2.21 µM). Also, the IC50 in assay [2] worked out at 2.25 µg/mL (≈ 6.23 µM). In addition, the values for the ED50 in [13] and in assay [14] were 2 mg/kg and 0.8 mg/kg, respectively.
`CN(C)CC1CCN(c2c(F)cc3c(=O)c(C(=O)O)cn4c3c2OCC42CC2)C1` (stereo unspecified): the MIC amounted to 0.8 µg/mL (≈ 1.99 µM) in [1]; 0.4 µg/mL (≈ 0.996 µM) in assay [3]; 0.8 µg/mL (≈ 1.99 µM) in assay [4]; 0.8 µg/mL (≈ 1.99 µM) in [5]; 6.3 µg/mL (≈ 15.7 µM) in [6]; 3.1 µg/mL (≈ 7.72 µM) in assay [7]. The MIC in [8] came to 0.8 µg/mL (≈ 1.99 µM); in [9], 0.2 µg/mL (≈ 0.498 µM); in [10] it was 0.4 µg/mL (≈ 0.996 µM); in [11], 0.4 µg/mL (≈ 0.996 µM); in [12], 0.8 µg/mL (≈ 1.99 µM). For the same compound, the IC50 in [2] turned out to be 11.2 µg/mL (≈ 28 µM). Also, the figures for the ED50 in assay [13] and in assay [14] were 16 mg/kg and 6.3 mg/kg, respectively.
On to `CCNCC1CCN(c2c(F)cc3c(=O)c(C(=O)O)cn4c3c2OCC4C)C1` (stereo unspecified), for which the MIC in assay [1] is 0.05 µg/mL (≈ 0.128 µM); in assay [3], 0.1 µg/mL (≈ 0.257 µM); in assay [4], 0.2 µg/mL (≈ 0.514 µM); in assay [5], 0.4 µg/mL (≈ 1.03 µM); in assay [6], 0.8 µg/mL (≈ 2.05 µM); in assay [7], 0.4 µg/mL (≈ 1.03 µM). The MIC in assay [8] was found to be 0.2 µg/mL (≈ 0.514 µM); in assay [9], 0.006 µg/mL (≈ 0.0154 µM); in assay [10], 0.025 µg/mL (≈ 0.0642 µM); in assay [11], 0.006 µg/mL (≈ 0.0154 µM); in [12], 0.05 µg/mL (≈ 0.128 µM). For the same compound, the ED50 was > 100 mg/kg in assay [13] and 11 mg/kg in [14].
